Experimental data of several laboratories.
Protocols differ between the studies behind these lines.
Target: BMP-2-inducible protein kinase (BMP2K, Homo sapiens, UniProt Q9NSY1)

CCCCC(=O)Nc1ccc(-c2ccc3ncn(CCC)c(=O)c3c2)cn1 gave a remaining binding of 98% (binding; competition with immobilised ligand; 0.5 µM).
COc1ccc2oc(-c3ccc4nc(N)oc4c3)c/c(=N\c3ccccc3NC(=O)CCN)c2c1 has a remaining binding of 105% (binding; 1 µM).
CC#CC(=O)N1CCC[C@H]1c1nc(-c2ccc(C(=O)Nc3ccccn3)cc2)c2c(N)nccn12 has an inhibition of 26% (enzyme activity; inhibitor; 1 µM).
For COc1ccc2[nH]c3c4[nH]c5ccc(OC)cc5c4c4c(c3c2c1)C(=O)NC4=O, the remaining binding was 76% (binding; 1 µM).
CNS(=O)(=O)c1ccc(Nc2ncc(C(F)(F)F)c(N3CCC[C@](C)(O)C3)n2)c(C)c1 has a remaining binding of 79% (binding; competition with immobilised ligand; 1 µM).
The remaining signal of C[C@H]1CC[C@H](n2c3cnccc3c3cnc(Nc4ccc5c(n4)CCN(C(=O)CO)C5)nc32)CC1 is reported as 17% (cell-free assay; 1 µM).
C=CC(=O)N1CCC[C@@H](n2nc(-c3ccc(Oc4ccccc4)cc3)c3c(N)ncnc32)C1 gave an inhibition of 17% (enzyme activity; inhibitor; 1 µM).
With C[C@]1(O)CCCN(c2nc(Nc3ccc(S(=O)(=O)N[C@H]4CC[C@H](CN5CCN(c6ccc(C7CCC(=O)NC7=O)cc6F)CC5)CC4)cc3Cl)ncc2C(F)(F)F)C1 (some centres unmarked) the remaining binding was 99% (binding; competition with immobilised ligand; 1 µM).
